From ChEMBL document CHEMBL5338759, “N-Phenyl-1-(phenylsulfonyl)-1H-1,2,4-triazol-3-amine as a New Class of HIV-1 Non-nucleoside Reverse Transcriptase Inhibitor” (J Med Chem, 2023) come the findings set out here.

One may read the AUC(0-t) as exposure summed from dosing to a finite time, without extrapolation to infinity. A high value points to high exposure. Usually IC50 stands for the midpoint of a concentration-inhibition curve. Low readings indicate greater potency, high ones weaker potency. In general, Tmax refers to the time at which the peak concentration occurs.

Each structure is given as a SMILES string.

A short description of data set [1]: Subacute toxicity in BALB/c mouse assessed as body weight gain at 25 to 250 mg/kg, IG measured daily for 30 days. The following applies: in vivo, po, 720 h, dose 25-250 mg/kg, time 30 day. The class given is organism-based. A digest of the protocol: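 Male Balb/C mice (17 per group, initial weight 20.9 ± 0.8 g) were dosed intragastrically once daily for 30 days at 25 or 250 mg/kg. Doses were given as 2.5 or 25 mg/ml suspensions in 1% starch gel at 0.2 ml per 20 g; controls received starch gel alone. Weight, coat, mucous membranes and excretion were recorded throughout.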

Data set [2] can be described thus: Subacute toxicity in BALB/c mouse assessed as effect on heart weight at 25 to 250 mg/kg, IG measured daily for 30 days. The class given is organism-based. As to conditions: in vivo, po, 720 h, dose 25-250 mg/kg, time 30 day.
Data set [3] in a line: Subacute toxicity in BALB/c mouse assessed as reduction in total protein level at 25 to 250 mg/kg, IG measured daily for 30 days. The format is organism-based. As to conditions: in vivo, po, 720 h, dose 25-250 mg/kg, time 30 day. Summed up:
(§1)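 Dosing was daily intragastric 25 or 250 mg/kg in 1% starch gel (0.2 ml/20 g) for 30 days in male Balb/C mice, 17 per group, with starch gel controls. After the final dose, mice were fasted for 2 h with water available, then bled. Serum was clotted for 30 min at room temperature and centrifuged at 3500 rpm. Total protein, urea, creatinine, AST, ALT and alkaline phosphatase were assayed and compared by Mann-Whitney with Holm-Šídák, p < 0.05.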

Data set [4] can be described thus: Acute toxicity in BALB/c mouse at 2000 mg/kg, IG measured for 14 days. The class given is organism-based. As to conditions: in vivo, po, 336 h, time 14 day. Summed up: (§2)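 Male Balb/C mice, 5–6 weeks old and 19–21 g, were deprived of food and water for 1.5–2 h. They were given a single intragastric 2000 mg/kg dose at 0.5 ml/20 g, prepared just before use. Controls received 0.5 ml of 1% starch gel intragastrically. There were 5 mice per group, observed for 14 days for condition and weight; weight was compared by Šídák's multiple comparisons test.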

A short description of data set [5]: AUC (0 to 24 hrs) in BALB/c mouse plasma at 250 mg/kg, IG measured at 0.5 to 24 hrs by HPLC-MS analysis. As to conditions: po. The format is ADME, organism-based. Also on record: time upper 24 hrs, time lower 0.5 hrs, dose 250 mg/kg, route ig. A digest of the protocol: (§3)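 Mice averaging 20 g (24 animals) were fasted 1 h before and 1 h after dosing. They received 250 mg/kg as 0.5 ml suspension in 1% CMC, 0.05% Tween 80 by intragastric intubation. Blood and brain were taken after decapitation at 0.5, 1, 2, 3, 5, 8 and 24 h (3 per time point). Plasma was frozen at -20°C and brain at -120 °C. Quantification was by UPLC-HRMS (ESI+, EIC m/z 476.0691) against plasma-matrix standards. Parameters were derived by noncompartmental analysis; LLOQ 5 ng/ml, with values below it set to 2.5.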

Data set [6] concerns Human immunodeficiency virus. Description: Antiviral activity against wild type HIV IIIB infected in human TZM-bl cells. The class given is functional, organism-based. As to conditions: Human immunodeficiency virus 1, IIIB. Summed up: (§4)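 TZM-bl cells (2x10⁵/mL) infected with HIV-1 IIIB grown in H9 cells, with 15 µg/mL DEAE-dextran; serial dilutions from 10 mM DMSO stocks, DMSO held constant (0.005% or 0.05%); 37°C, 5% CO₂, 48 hr; cells lysed, luciferase RLU read.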

The nature of data set [7]: Selectivity ratio of IC50 for antiviral activity against wild type HIV1 IIIB infected in human TZM-bl cells to IC50 for antiviral activity against HIV1 harboring K103N mutant infected in human TZM-bl cells. The format is toxicity, cell-based. As to conditions: human immunodeficiency virus 1. A digest of the protocol: (§5)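 TZM-bl cells (2x10⁵/mL) with 15 µg/mL DEAE-dextran were infected with HIV-1 IIIB, A17 (K103N/Y181C) IIIB variant, or NL4-3-based NNRTI-resistant mutants. Compound was present at 0.05–500 nM (DMSO held constant, 0.005% or 0.05%) for 48 hr at 37°C, 5% CO₂.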

A short description of data set [8]: Subacute toxicity in BALB/c mouse assessed as reduction in RBC count at 25 to 250 mg/kg, IG measured daily for 30 days. The class given is organism-based, Erythrocyte. The following applies: in vivo, po, 720 h, dose 25-250 mg/kg, time 30 day.
Data set [9] can be described thus: Subacute toxicity in BALB/c mouse assessed as effect on spleen weight at 25 to 250 mg/kg, IG measured daily for 30 days. The class given is organism-based. The following applies: in vivo, po, 720 h, dose 25-250 mg/kg, time 30 day.
The nature of data set [10]: Tmax in BALB/c mouse plasma at 250 mg/kg, IG measured at 0.5 to 24 hrs by HPLC-MS analysis. The class given is ADME, organism-based. As to conditions: in vivo, po, time 0.5-24 hrs. Summed up:
as §3

Data set [11] is described as follows: Selectivity ratio of IC50 for antiviral activity against wild type HIV1 IIIB infected in human TZM-bl cells to IC50 for antiviral activity against HIV1 harboring A17 mutant infected in human TZM-bl cells. The following applies: human immunodeficiency virus 1. The format is toxicity, cell-based. A digest of the protocol:
as §5

Data set [12] in a line: Subacute toxicity in BALB/c mouse assessed as effect on thymus weight at 25 to 250 mg/kg, IG measured daily for 30 days. The format is organism-based. As to conditions: in vivo, po, 720 h, dose 25-250 mg/kg, time 30 day.
Data set [13] can be described thus: Selectivity index, ratio of CC50 for cytotoxicity against human TZM-bl cells assessed as reduction in cell viability by MTS assay to EC50 for antiviral activity against wild type HIV1 IIIB infected in human TZM-bl cells. The class given is toxicity, cell-based. The following applies: read-out: Ratio CC50/EC50. (Tetrazolium assays rely on reduction of a dye to a coloured formazan, in cell work by metabolically active cells.)

The nature of data set [14]: Selectivity ratio of IC50 for antiviral activity against wild type HIV1 IIIB infected in human TZM-bl cells to IC50 for antiviral activity against HIV1 harboring L100I/K103N double mutant infected in human TZM-bl cells. The format is toxicity, cell-based. As to conditions: human immunodeficiency virus 1. Summed up:
as §5

Data set [15] can be described thus: Subacute toxicity in BALB/c mouse assessed as effect on liver weight at 25 to 250 mg/kg, IG measured daily for 30 days. The class given is organism-based. The following applies: in vivo, po, 720 h, dose 25-250 mg/kg, time 30 day.
Data set [16] in a line: Subacute toxicity in BALB/c mouse assessed as reduction in urea level at 25 to 250 mg/kg, IG measured daily for 30 days. The format is organism-based. The following applies: in vivo, po, 720 h, dose 25-250 mg/kg, time 30 day. Summed up:
as §1

The subject of data set [17] is Human immunodeficiency virus 1. Put plainly: Antiviral activity against wild type HIV1 IIIB infected in human TZM-bl cells. The class given is functional, organism-based. The following applies: Human immunodeficiency virus 1, IIIB. Summed up:
as §4

Data set [18] is described as follows: Subacute toxicity in BALB/c mouse assessed as pathological change in intestine at 25 to 250 mg/kg, IG measured daily for 30 days by H and E staining based histological analysis. The class given is organism-based. As to conditions: in vivo, po, 720 h, dose 25-250 mg/kg, time 30 day. Summed up:
(§6)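 Male Balb/C mice (17 per group) received 25 or 250 mg/kg intragastrically in 1% starch gel once daily for 30 days, against starch gel controls. Internal organs were examined macroscopically after the study. Sections were paraffin-embedded and stained with hematoxylin and eosin.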

Data set [19] in a line: Subacute toxicity in BALB/c mouse assessed as effect on kidney weight at 25 to 250 mg/kg, IG measured daily for 30 days. The format is organism-based. The following applies: in vivo, po, 720 h, dose 25-250 mg/kg, time 30 day.
Data set [20] is described as follows: Acute toxicity in BALB/c mouse assessed as body weight gain at 2000 mg/kg, IG measured for 14 days. The class given is organism-based. The following applies: in vivo, po, 336 h, time 14 day. Summed up:
as §2

Data set [21] is described as follows: AUC (0 to 24 hrs) in BALB/c mouse brain at 250 mg/kg, IG measured at 0.5 to 24 hrs by HPLC-MS analysis. The format is ADME, organism-based. Set-up: dose 250 mg/kg, time 0.5-24 hrs, route ig. The following applies: po. A digest of the protocol: as §3
The nature of data set [22]: Subacute toxicity in BALB/c mouse assessed as pathological change in lungs at 25 to 250 mg/kg, IG measured daily for 30 days by H and E staining based histological analysis. The class given is organism-based. The following applies: in vivo, po, 720 h, dose 25-250 mg/kg, time 30 day. Summed up: as §6
Data set [23] in a line: Subacute toxicity in BALB/c mouse assessed as reduction in […] level at 25 to 250 mg/kg, IG measured daily for 30 days. The class given is organism-based. As to conditions: in vivo, po, 720 h, dose 25-250 mg/kg, time 30 day. A digest of the protocol:
as §1

`N#C/C=C/c1ccc2c(S(=O)(=O)n3nc(Nc4ccc(C#N)c(Cl)c4)nc3N)cccc2c1`: the Activity result in data set [1], in [2], in data set [3], in data set [4], in data set [8] and in data set [9] was “Non-Toxic” in each case. Moreover, the Activity result in data set [12], in data set [15], in data set [16], in data set [18], in data set [19] and in data set [20] was “Non-Toxic” in each case. Also, the Activity entry in data set [22] and in [23] was “Non-Toxic” throughout. Further, the AUC(0-t) in [5] came to 397 µg·h/mL; in [21] it was 142 µg·h/mL. Also, the IC50 in data set [6] came out at 0.31 nM; in [17], 0.24 nM. Also, the “Ratio IC50” value came to 8.9 in data set [7], 5.6 in [11] and 75 in [14]. Besides, the Tmax in [10] is 42 min. In data set [13], the selectivity ratio is 10000.
